Test results taken from ChEMBL document CHEMBL1142350, “From rigid cyclic templates to conformationally stabilized acyclic scaffolds. Part I: the discovery of CCR3 antagonist development candidate BMS-639623 with picomolar inhibition potency against eosinophil chemotaxis” (Bioorg Med Chem Lett, 2008).

Experiments:
[1] = biological target: T1, C-C chemokine receptor type 3 (Homo sapiens, UniProt P51677); assay: Displacement of [125I]eotaxin from human CCR3 receptor expressed in CHO cells; format: cell-based
T1 sequence (P51677 whole entry): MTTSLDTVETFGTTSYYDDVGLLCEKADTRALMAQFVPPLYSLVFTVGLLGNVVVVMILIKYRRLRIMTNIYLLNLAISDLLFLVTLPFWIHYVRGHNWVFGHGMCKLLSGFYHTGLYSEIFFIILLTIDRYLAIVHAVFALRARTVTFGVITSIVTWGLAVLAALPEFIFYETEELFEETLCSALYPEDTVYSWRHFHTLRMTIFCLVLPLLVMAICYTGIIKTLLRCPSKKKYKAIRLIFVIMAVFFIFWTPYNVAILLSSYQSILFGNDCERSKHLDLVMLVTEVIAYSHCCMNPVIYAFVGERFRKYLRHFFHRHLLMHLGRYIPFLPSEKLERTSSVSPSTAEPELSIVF

Cytochrome P450 2D6 = Cytochrome P450 2D6 (Homo sapiens, UniProt P10635)
[2] = Metabolic stability assessed as clearance in human liver microsomes; format: ADME, Microsome
[3] = Cmax in cynomolgus monkey at 10 mg/kg, po; format: ADME, organism-based, Macaca fascicularis; set-up: dose 10 mg/kg, route oral; details: in vivo
[4] = AUC in cynomolgus monkey at 10 mg/kg, po; format: ADME, organism-based, Macaca fascicularis; set-up: dose 10 mg/kg, route oral; details: plasma
[5] = Cmax in mouse at 10 mg/kg, po; format: ADME, organism-based; set-up: dose 10 mg/kg, route oral; details: in vivo
[6] = Cmax in rat at 50 mg/kg, po; format: ADME, organism-based; set-up: dose 50 mg/kg, route oral; details: in vivo
Cynomolgus monkey = assay: Reduction of eosinophilia in Ascaris suum-challenged cynomolgus monkey at 5 mg/kg, po bid 2 hrs administered before pathogen challenge after 10 hrs; format: functional, Macaca fascicularis; set-up: scale not given: the % may be the effect or the level left
Method in brief: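 Cross-over design in five cynomolgus monkeys given vehicle or compound orally at 5 mg/kg b.i.d., 2 h before and 10 h after Ascaris suum aerosol challenge. Bronchoalveolar lavage was done 24 h after challenge and eosinophils were counted. Trough plasma levels were measured.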

[7] = Bioavailability in dog at 10 mg/kg, po; format: ADME, organism-based, Canis lupus familiaris; details: in vivo
[8] = AUC in mouse at 10 mg/kg, po; format: ADME, organism-based; set-up: dose 10 mg/kg, route oral; details: plasma
[9] = Bioavailability in rat at 50 mg/kg, po; format: ADME, organism-based; details: in vivo
[10] = Bioavailability in chimpanzee at 2 mg/kg, po; format: ADME, organism-based, Pan troglodytes; details: in vivo
[11] = Bioavailability in mouse at 10 mg/kg, po; format: ADME, organism-based; details: in vivo
[12] = AUC in rat at 50 mg/kg, po; format: ADME, organism-based; set-up: dose 50 mg/kg, route oral; details: plasma
[13] = biological target: T1, C-C chemokine receptor type 3; assay: Antagonist activity at human CCR3 receptor in human eosinophil assessed as inhibition of eotaxin-stimulated intracellular calcium flux; format: functional, cell-based
[14] = AUC in chimpanzee at 2 mg/kg, po; format: ADME, organism-based, Pan troglodytes; set-up: dose 2 mg/kg, route oral; details: plasma
[15] = Cmax in chimpanzee at 2 mg/kg, po; format: ADME, organism-based, Pan troglodytes; set-up: dose 2 mg/kg, route oral; details: in vivo
[16] = Bioavailability in cynomolgus monkey at 10 mg/kg, po; format: ADME, organism-based, Macaca fascicularis; details: in vivo
[17] = Cmax in dog at 10 mg/kg, po; format: ADME, organism-based, Canis lupus familiaris; set-up: dose 10 mg/kg, route oral; details: in vivo
[18] = AUC in dog at 10 mg/kg, po; format: ADME, organism-based, Canis lupus familiaris; set-up: dose 10 mg/kg, route oral; details: plasma
[19] = biological target: T2, C-C chemokine receptor type 3 (Homo sapiens) (UniProt P51677); assay: Displacement of [125I]eotaxin from human CCR3 receptor expressed in CHO cells at 0.3 uM; format: cell-based
T2 sequence (whole entry): T1 sequence (P51677 whole entry)

Cytochrome P450 2D6, sequence (P10635 whole entry): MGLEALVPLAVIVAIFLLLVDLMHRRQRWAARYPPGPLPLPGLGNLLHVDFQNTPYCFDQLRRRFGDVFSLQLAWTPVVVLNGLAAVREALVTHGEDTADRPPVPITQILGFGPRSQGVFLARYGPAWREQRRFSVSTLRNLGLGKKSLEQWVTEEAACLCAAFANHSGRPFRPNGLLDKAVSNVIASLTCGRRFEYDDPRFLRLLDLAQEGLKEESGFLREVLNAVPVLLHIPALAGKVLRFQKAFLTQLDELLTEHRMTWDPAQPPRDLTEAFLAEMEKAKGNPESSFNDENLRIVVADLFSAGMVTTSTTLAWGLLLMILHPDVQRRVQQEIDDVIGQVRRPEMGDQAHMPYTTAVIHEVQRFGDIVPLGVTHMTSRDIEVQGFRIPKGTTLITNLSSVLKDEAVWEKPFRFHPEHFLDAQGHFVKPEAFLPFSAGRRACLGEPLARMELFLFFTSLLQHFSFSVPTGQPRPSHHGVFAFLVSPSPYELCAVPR

Compound | IC50 [1] [nM] | IC50 (Cytochrome P450 2D6) [nM] | also measured
C[C@H](CCN1CCC[C@@H](Cc2ccc(F)cc2)C1)NC(=O)Nc1cc(-n2ccnn2)cc(-n2ccnn2)c1 | 2 |  | 
CC(=O)c1cc(NC(=O)N[C@@H](C)CCN2CCC[C@@H](Cc3ccc(F)cc3)C2)cc(C(C)=O)c1 | 5.8 |  | 
C[C@@H](NC(=O)Nc1cccc(-c2nnnn2C)c1)[C@@H](O)CN1CCC[C@@H](Cc2ccc(F)cc2)C1 |  | 2600 | Cmax [3]: 561 nM; AUC [4]: 1.05 µM·h; Cmax [5]: 1540 nM; Cmax [6]: 3170 nM; Activity (Cynomolgus monkey): 82%; bioavailability [7]: 17%; AUC [8]: 3.15 µM·h; bioavailability [9]: 45%; bioavailability [10]: 16%; bioavailability [11]: 57%; AUC [12]: 21.3 µM·h; IC50 [13]: 0.87 nM; AUC [14]: 0.639 µM·h; Cmax [15]: 173 nM; bioavailability [16]: 19%; Cmax [17]: 926 nM; AUC [18]: 2.74 µM·h
C[C@H](CC(=O)N1CCC[C@@H](Cc2ccc(F)cc2)C1)NC(=O)Nc1cccc(-c2nnnn2C)c1 | 4.2 | 4400 | 
CCc1cc(NC(=O)N[C@H](C)CCN2CCC[C@@H](Cc3ccc(F)cc3)C2)cc(-c2nnnn2C)c1 | 2 |  | 
C[C@@H](CCN1CCC[C@@H](Cc2ccc(F)cc2)C1)NC(=O)Nc1cccc(-c2nnnn2C)c1 | 4 |  | 
CC[C@H](CCN1CCC[C@@H](Cc2ccc(F)cc2)C1)NC(=O)Nc1cc(-c2nnnn2C)cc(C(C)(C)O)c1 | 2.4 | 8200 | CLhep predicted [2]: 15 mL/min/kg
C[C@@H](CC(=O)N1CCC[C@@H](Cc2ccc(F)cc2)C1)NC(=O)Nc1cccc(-c2nnnn2C)c1 |  | > 100000 | Activity [19]: 37%
CC(=O)c1cc(NC(=O)N[C@H](C)CCN2CCC[C@@H](Cc3ccc(F)cc3)C2)cc(C(C)=O)c1 | 2.7 |  | 
C[C@H](CCN1CCC[C@@H](Cc2ccc(F)cc2)C1)NC(=O)Nc1cc(Br)cc(-c2nnnn2C)c1 | 1.7 |  | 
C[C@H](CCN1CCC[C@@H](Cc2ccc(F)cc2)C1)NC(=O)Nc1cc(-n2cccn2)cc(-n2cccn2)c1 | 1.7 | 3000 | 
CC(C)c1cc(NC(=O)N[C@H](C)CCN2CCC[C@@H](Cc3ccc(F)cc3)C2)cc(-c2nnnn2C)c1 | 2.6 |  | 
CC(C)c1cc(NC(=O)NCCCN2CCC[C@@H](Cc3ccc(F)cc3)C2)cc(-c2nnnn2C)c1 | 2.6 |  | 

More lines, main results first:

IC50 [1] [nM] | IC50 (Cytochrome P450 2D6) [nM] | Compound | also measured
1.5 | 1000 | CCC[C@H](CCN1CCC[C@@H](Cc2ccc(F)cc2)C1)NC(=O)Nc1cc(-c2nnnn2C)cc(C(C)(C)O)c1 | CLhep predicted [2]: 17 mL/min/kg
1.6 | 2800 | O=C(NCCCN1CCC[C@@H](Cc2ccc(F)cc2)C1)Nc1cc(-n2cccn2)cc(-n2cccn2)c1 | 
0.5 |  | CCc1cc(NC(=O)N[C@H](C)[C@H](CN2CCC[C@@H](Cc3ccc(F)cc3)C2)N(C)C)cc(-c2nnnn2C)c1 | 
1.3 |  | C[C@H](CCN1CCC[C@@H](Cc2ccc(F)cc2)C1)NC(=O)Nc1cccc(-c2nnnn2C)c1 | 
1.5 |  | CC(=O)c1cc(NC(=O)N[C@H](C)CCN2CCC[C@@H](Cc3ccc(F)cc3)C2)cc(-c2nnnn2C)c1 | 
1.2 |  | Cc1cc(NC(=O)N[C@H](C)CCN2CCC[C@@H](Cc3ccc(F)cc3)C2)cc(-c2nnnn2C)c1 | 
1 |  | CCc1cc(NC(=O)NCCCN2CCC[C@@H](Cc3ccc(F)cc3)C2)cc(-c2nnnn2C)c1 | 
0.7 |  | C[C@H](CCN1CCC[C@@H](Cc2ccc(F)cc2)C1)NC(=O)Nc1cc(-c2nnnn2C)cc(C(C)(C)O)c1 | CLhep predicted [2]: 12 mL/min/kg
